Compound activity deposited in PubChem BioAssay by Johns Hopkins Ion Channel Center.
Kir21 inh: Kir2.1 (mouse) channel inhibition | AID 1672 | P35561 | HEK293-Kir2.1, FluxOR thallium flux fluorescence; hits give low values | hit rate 0.85% among 310,000 | B-score at 10 µM;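 active = fluorescence ratio B-score at or below minus 3 SD of library scores, with starting-brightness B-score within 2 SD, cut at about -4.2 in these data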;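 also: channel flux triggered by added potassium and thallium sulfate stimulus; B-score of peak minus minimum fluorescence over baseline after thallium stimulus; more negative B-score means stronger Kir2.1 block with less thallium influx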
hERG protect: compounds protecting human hERG from proarrhythmic drug block; Q12809; CHO-hERG, FluxOR thallium flux, dofetilide IC70 present; activation (rescue from dofetilide block), less the hit threshold, % at 10 µM; hit rate 0.51% among 310,000; AID 1511;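 active = activation above the mean of controls blocked by dofetilide plus 5 SD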;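 also: thallium influx through hERG after potassium depolarization seen as dye fluorescence rise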
Target sequence (Q12809 whole entry, looked up): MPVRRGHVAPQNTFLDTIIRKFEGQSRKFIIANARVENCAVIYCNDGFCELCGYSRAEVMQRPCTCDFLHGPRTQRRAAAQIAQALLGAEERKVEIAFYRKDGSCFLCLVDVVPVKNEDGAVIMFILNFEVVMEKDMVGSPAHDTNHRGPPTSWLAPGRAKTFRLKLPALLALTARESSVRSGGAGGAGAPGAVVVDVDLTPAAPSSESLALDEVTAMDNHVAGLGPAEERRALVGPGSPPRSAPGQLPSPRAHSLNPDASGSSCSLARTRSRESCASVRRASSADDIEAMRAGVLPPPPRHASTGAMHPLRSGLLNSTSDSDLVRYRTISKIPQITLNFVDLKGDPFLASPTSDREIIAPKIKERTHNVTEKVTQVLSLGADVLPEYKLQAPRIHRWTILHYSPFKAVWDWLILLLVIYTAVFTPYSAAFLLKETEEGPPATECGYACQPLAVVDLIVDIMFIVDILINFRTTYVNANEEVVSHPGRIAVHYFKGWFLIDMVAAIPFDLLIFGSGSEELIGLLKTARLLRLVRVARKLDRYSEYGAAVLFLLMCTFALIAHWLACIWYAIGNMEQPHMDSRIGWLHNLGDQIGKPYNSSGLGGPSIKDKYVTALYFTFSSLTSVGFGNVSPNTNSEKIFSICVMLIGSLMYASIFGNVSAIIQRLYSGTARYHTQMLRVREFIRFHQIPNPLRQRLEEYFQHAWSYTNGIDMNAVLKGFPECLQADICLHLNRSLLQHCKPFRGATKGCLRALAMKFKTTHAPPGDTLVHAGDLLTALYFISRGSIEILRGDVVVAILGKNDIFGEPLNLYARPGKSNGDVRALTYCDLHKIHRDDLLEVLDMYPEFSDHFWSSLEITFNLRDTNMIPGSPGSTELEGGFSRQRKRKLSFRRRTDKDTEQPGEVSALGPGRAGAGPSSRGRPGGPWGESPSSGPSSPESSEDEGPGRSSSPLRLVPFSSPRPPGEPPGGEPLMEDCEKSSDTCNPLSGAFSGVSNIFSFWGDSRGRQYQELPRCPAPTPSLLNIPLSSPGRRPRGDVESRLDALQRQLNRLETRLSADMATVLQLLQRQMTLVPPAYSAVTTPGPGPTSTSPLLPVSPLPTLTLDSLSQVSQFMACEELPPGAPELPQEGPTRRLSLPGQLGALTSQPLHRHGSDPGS
KCNQ1 inh: human KCNQ1 channel inhibition | P51787 | CHO-K1 KCNQ1, FluxOR thallium flux fluorescence; hits give high values | B-score at 10 µM | hit rate 1.3% among 310,000;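 active = compounds whose thallium flux B-score, printed positive for inhibition, exceeds three library SD while starting fluorescence stays within three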;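 also: channel opened by potassium depolarization with thallium stimulus after 20 min compound exposure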
KCNQ1 pot: potentiates or activates the human KCNQ1 potassium channel; hit rate 0.35% among 310,000; CHO-K1 KCNQ1, thallium flux FluxOR fluorescence; hits give high values; P51787; B-score at 10 µM;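 active = fluorescence ratio B-score, a plate-corrected score, at least three library SD, with initial intensity B-score within 5 SD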
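System: CHO-K1 cells stably expressing KCNQ1 / Medium: assay buffer for compound exposure, DMSO matched across wells / Reagent: thallium- and potassium-containing depolarizing buffer / Compound: one concentration, matched DMSO / Incubation: 20 min compound pretreatment at room temperature / Measured by: kinetic FluxOR fluorescence, 10 s baseline plus 110 s post-stimulus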
KCNK3 inh: human KCNK3 channel inhibition, primary screen; B-score at 10 µM; O14649; hit rate 0.84% among 340,000; CHO-KCNK3 thallium flux, FluxOR fluorescence; hits give low values;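 active = B-score under library mean minus 4 SD, starting fluorescence ratio at most library mean plus 5 SD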;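 also: more negative B-score means stronger inhibition of thallium flux through KCNK3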
KCNK9 block: inhibitors of human KCNK9 two-pore domain potassium channel. B-score at 10 µM. AID 488922. HEK293 KCNK9, FluxOR thallium flux fluorescence; hits give low values. hit rate 1.2% among 310,000;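 active = ratio B-score over 3 SD below the library mean, with starting fluorescence within 5 SD of its mean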;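 also: negative B-score means less thallium flux so channel inhibition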
An asterisk follows results filed as active; i = inactive; . = not tested or not shown. In the library only some 3.7% were active in any assay of this set; here they are far more common.

SMILES	Kir21 inh	hERG protect	KCNQ1 inh	KCNQ1 pot	KCNK3 inh	KCNK9 block
COc1ccc(C(=O)NC(=S)N(C)C2CCCCC2)cc1	-1.43	-3.8	i	i	i	i
Cc1ccc(C2C3=C(NCCN=C3c3ccccc3)C(=O)N2c2ccccc2)cc1 (configuration not stated)	-8.8*	-13.7	i	i	i	i
COc1cc(/C=C2/C(=O)NN(c3cccc(F)c3)C2=O)ccc1OC(=O)c1ccco1	-9.79*	-10.2	i	i	i	i
Cc1cc2c(cc1C)CSC(c1ccccc1OC(=O)C(C)(C)C)SC2	-0.05	-11.5	6*	i	i	i
Cc1cc(C(=O)NNC(=O)CN2C(=O)NC(C)(c3ccccc3)C2=O)c(C)o1 (configuration not stated)	0.66	-9.5	i	i	i	i
COc1ccc(Cn2nnnc2C(c2ccccc2Cl)N2CCN(C3CCCC3)CC2)cc1 (configuration not stated)	-5.1*	-10.8	i	i	i	i
Cc1nc(=S)n(-c2ccccc2)[nH]1	-0.7	-4.5	i	i	i	i
CC1CC(C)CN(S(=O)(=O)c2cccc3cccnc23)C1 (configuration not stated)	-5.22*	-0.6	i	i	i	i
CC(=O)c1ccc2c(c1)c(C#N)c1ccccc1[n+]2[O-]	-4.21	-22.6	11*	i	i	i
COc1cc(/C=N/NS(=O)(=O)c2ccc(C)c([N+](=O)[O-])c2)cc([N+](=O)[O-])c1O	0.83	-3.3	6*	i	i	i
COc1cccc(NC(=O)NCC2CCN(Cc3ccc(F)cc3)CC2)c1	0	-5.8	i	8*	i	i
CC(=O)c1cccc(OC(=O)Oc2cccc(C(C)=O)c2)c1	.	.	.	.	i	.
CCn1c(C)c(C(C)=O)c(N2CCN(c3ccccc3)CC2)nc1=S	-0.88	-8.3	i	i	i	i
O=C1CC2(CCN(C(=O)c3ccc(F)c(F)c3)CC2)Oc2ccccc21	0.84	-8.3	i	i	i	i
O=C(NC(=S)N1CCCC1)c1ccc(Cl)cc1Cl	-0.23	1.1	i	i	i	i
Cc1ccc(NC(=O)CSc2nc(-c3ccco3)nc3cc(=O)[nH]n23)c(Cl)c1	1.8	-6.5	i	i	i	i
CC1(C)N=C(N)N=C(N)N1CCCCc1ccccc1	.	.	.	.	i	.
CCn1c(C)c(C(C)=O)c(N2CCN(c3ccccn3)CC2)nc1=S	2.3	1.5	i	i	i	-6.67*
O=C(CCSc1nnc(-c2ccccc2)o1)N1CCOCC1	0.75	-2.9	i	i	i	i
COc1ccccc1C(=O)Nc1ccon1	0.01	-6.7	i	i	i	i
COc1cc(/C=C2\C(=N)N3N=C(C)SC3=NC2=O)cc(OC)c1OCCOc1ccccc1C	1.99	-1.4	i	i	i	i
Oc1oc(-c2ccccc2)nc1/C=N/c1nccs1	-1.42	0.4	i	12*	i	i
CC(C)[C@H](NC(=O)OC(C)(C)C)c1nnc(SCC(=O)Nc2ccc(Br)cc2)o1	-1.29	-18.7	6*	i	i	i
CC(=O)C1=C(C)NC(SCC(=O)c2ccc(C)cc2)=C(C#N)C1c1ccco1 (configuration not stated)	1.62	-12.1	6*	i	.	i
CC(C)NS(=O)(=O)c1ccc(NC(=O)C(C)Oc2ccc(C(=O)c3ccccc3)cc2)cc1 (configuration not stated)	3.25	-4.4	i	12*	i	i
SMILES	Kir21 inh	hERG protect	KCNQ1 inh	KCNQ1 pot	KCNK3 inh	KCNK9 block
Cc1cc(=O)oc2c(C)c(OCC(=O)N3CCN(c4cccc(Cl)c4)CC3)ccc12	-0.01	-11.9	i	i	i	i
Cc1ccc(S(=O)(=O)NCc2ccc(C(=O)NCCN(Cc3ccccc3)C(C)C)cc2)cc1	-0.85	-13.2	6*	i	i	i
CCN(c1nc(C)cc(OC)n1)S(=O)(=O)c1ccccc1	-6.6*	-7.5	i	i	i	i
COc1ccc(NC2CCCN(C(=O)c3ccc(C)nc3)C2)cc1 (configuration not stated)	0.9	-11.6	i	i	i	i
CSC1=C(C#N)C(CC(C)C)C(C(C)=O)=C(C)N1 (configuration not stated)	-6.47*	-2.2	i	i	i	i
N#Cc1ccccc1OCC(=O)OCC(=O)Nc1ccc2c(c1)OCO2	.	.	.	.	i	.
COc1cc(OC)c(C(=O)OCC(=O)NCCC2=CCCCC2)cc1OC	-1.98	-13.2	i	i	i	i
COCc1c(C(=O)Nc2cccc(S(=O)(=O)N3CCCCC3)c2)oc2ccccc12	.	.	.	.	-9.3*	.
COc1ccc(Cl)cc1C(=O)NCCN(C)C	0	6.8*	i	i	i	i
O=S(=O)(Nc1ccc(Cl)cc1)c1ccc(N2CCOCC2)c(NC(=S)NC2CC2)c1	0.71	-11.1	i	i	i	i
Fc1ccc(-n2nnc(-c3cccnc3)n2)cc1	0.93	-1.3	i	i	i	i
O=C(CCC1CCCCC1)NCCN1C2=NC[C@@H](Cc3ccccc3)N2C[C@H]1Cc1ccc(O)cc1	-4.46*	-13.5	i	i	i	i
COc1cc2ccccc2cc1C(=O)N(CCN(C)C)c1nc2ccc(C)cc2s1	1.39	-14.3	i	i	i	i
O=C(Nc1cccc(C(F)(F)F)c1)C(Sc1ncnc2ccccc12)c1ccccc1 (configuration not stated)	0.93	-11.8	i	i	i	i
O=C(NCCc1cnn(-c2ccccc2)c1)c1cc(COc2c(F)cccc2F)on1	0.49	-6.5	i	i	i	i
FC(F)Sc1nc(-c2ccccc2)c(-c2ccccc2)n1C(F)F	-1.23	-7.9	9*	i	i	i
COc1ccc(CNC(=O)c2ccc(N3CCOCC3)c([N+](=O)[O-])c2)cc1	-4.88*	-1.9	i	i	i	i
Cc1nc(NN)nc(NCc2ccccc2)n1	1.57	7.1*	i	i	i	i
O=C(Nc1ccc(C(=O)O)cc1)/C(=C\c1ccc([N+](=O)[O-])cc1)NC(=O)c1ccc(Br)cc1	0.25	-6.2	i	i	i	i
COc1cc(/C=C/C(=O)c2ccc3c(c2)OCO3)cc(Cl)c1O	-9.65	-11.8	6*	i	i	-7.04*
Cc1cccc(OCc2n[nH]c(=S)n2C2CCCCC2)c1	-0.36	-1.5	i	8*	i	i
Cc1nnc(SCc2ccccc2F)n1NCc1cccs1	-4.24*	-11.7	i	i	i	i
